Test results reported in ChEMBL document CHEMBL4330096, “Discovery of potent and selective 5-azaindazole inhibitors of leucine-rich repeat kinase 2 (LRRK2) - Part 1” (Bioorg Med Chem Lett, 2019).

What was measured:
[1] = biological target: Tyrosine-protein kinase SYK (Homo sapiens) (UniProt P43405); experiment: Inhibition of SYK (unknown origin) at 1 uM relative to control
Summary of the method: (§1)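 Single-concentration screen across a panel of 59 protein kinases, with each compound tested at one fixed concentration. The read-out is residual kinase activity relative to control. Panel results are also condensed into a rescaled geometric mean (RGM) selectivity score.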

Homo sapiens [2] = species on record: Homo sapiens; experiment: Inhibition of VEGFR (unknown origin) at 1 uM relative to control; summary of the method: as §1
[3] = biological target: Glycogen synthase kinase-3 beta (Homo sapiens) (UniProt P49841); experiment: Inhibition of GSK3b (unknown origin) at 1 uM relative to control
Chain of Glycogen synthase kinase-3 beta (Homo sapiens) (P49841 whole entry, looked up): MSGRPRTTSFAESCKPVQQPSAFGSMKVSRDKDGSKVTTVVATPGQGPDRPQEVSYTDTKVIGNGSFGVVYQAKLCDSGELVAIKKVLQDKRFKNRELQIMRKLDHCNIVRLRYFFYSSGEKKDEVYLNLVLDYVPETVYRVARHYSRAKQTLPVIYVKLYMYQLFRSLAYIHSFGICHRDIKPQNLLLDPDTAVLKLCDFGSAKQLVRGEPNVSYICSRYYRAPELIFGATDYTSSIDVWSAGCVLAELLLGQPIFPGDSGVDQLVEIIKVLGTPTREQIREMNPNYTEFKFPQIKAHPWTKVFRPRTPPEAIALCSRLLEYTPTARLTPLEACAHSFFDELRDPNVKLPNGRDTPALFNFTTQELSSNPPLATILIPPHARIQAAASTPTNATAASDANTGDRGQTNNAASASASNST
Summary of the method: (§2)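 Single-point screen of each compound against a panel of 59 protein kinases, at 1 or 10 μM. The panel data are also summarised as a rescaled geometric mean selectivity score.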

[4] = biological target: Serine/threonine-protein kinase PLK1 (Homo sapiens) (UniProt P53350); experiment: Inhibition of PLK1 (unknown origin) at 1 uM relative to control
Chain of Serine/threonine-protein kinase PLK1 (Homo sapiens) (P53350 whole entry): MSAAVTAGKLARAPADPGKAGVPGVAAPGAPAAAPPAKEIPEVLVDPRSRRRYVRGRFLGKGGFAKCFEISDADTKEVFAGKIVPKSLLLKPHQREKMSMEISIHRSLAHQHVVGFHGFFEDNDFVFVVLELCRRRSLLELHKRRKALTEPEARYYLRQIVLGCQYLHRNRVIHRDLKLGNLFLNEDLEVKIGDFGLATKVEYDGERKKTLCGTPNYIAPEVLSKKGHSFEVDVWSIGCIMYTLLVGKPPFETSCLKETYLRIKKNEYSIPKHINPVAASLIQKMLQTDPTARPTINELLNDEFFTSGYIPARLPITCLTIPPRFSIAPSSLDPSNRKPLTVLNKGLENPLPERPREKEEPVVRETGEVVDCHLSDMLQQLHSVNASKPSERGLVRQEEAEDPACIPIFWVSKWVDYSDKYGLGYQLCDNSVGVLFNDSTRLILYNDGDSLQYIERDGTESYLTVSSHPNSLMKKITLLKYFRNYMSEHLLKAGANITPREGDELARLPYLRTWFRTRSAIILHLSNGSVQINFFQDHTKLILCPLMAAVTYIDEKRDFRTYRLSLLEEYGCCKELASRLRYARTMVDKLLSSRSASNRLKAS
Summary of the method: (§3)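 Single-concentration screen of each compound against a 59-protein-kinase panel, run at 10 µM or 1 µM. Activity relative to control is shown as a heat map across the panel.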

Homo sapiens [5] = species on record: Homo sapiens; experiment: Inhibition of PKA (unknown origin) at 1 uM relative to control; summary of the method: as §3
[6] = biological target: RAC-beta serine/threonine-protein kinase (Homo sapiens) (UniProt P31751); experiment: Inhibition of PKBb (unknown origin) at 1 uM relative to control; summary of the method: as §3
Chain of RAC-beta serine/threonine-protein kinase (Homo sapiens) (P31751 whole entry): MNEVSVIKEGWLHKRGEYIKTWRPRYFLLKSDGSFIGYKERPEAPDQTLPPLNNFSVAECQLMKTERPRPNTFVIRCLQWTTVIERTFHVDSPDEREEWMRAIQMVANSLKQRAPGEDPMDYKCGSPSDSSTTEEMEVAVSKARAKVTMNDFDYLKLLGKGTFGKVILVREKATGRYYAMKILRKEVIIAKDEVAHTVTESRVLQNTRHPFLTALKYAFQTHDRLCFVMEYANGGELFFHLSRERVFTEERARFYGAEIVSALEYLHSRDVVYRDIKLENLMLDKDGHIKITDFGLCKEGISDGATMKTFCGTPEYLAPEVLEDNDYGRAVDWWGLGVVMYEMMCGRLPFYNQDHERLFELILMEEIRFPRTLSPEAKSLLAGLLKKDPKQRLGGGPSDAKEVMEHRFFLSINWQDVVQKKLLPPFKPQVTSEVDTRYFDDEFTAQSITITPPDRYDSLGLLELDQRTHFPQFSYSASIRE

[7] = biological target: Serine/threonine-protein kinase pim-1 (Homo sapiens) (UniProt P11309); experiment: Inhibition of PIM1 (unknown origin) at 1 uM relative to control; summary of the method: as §3
Chain of Serine/threonine-protein kinase pim-1 (Homo sapiens) (P11309 whole entry, looked up): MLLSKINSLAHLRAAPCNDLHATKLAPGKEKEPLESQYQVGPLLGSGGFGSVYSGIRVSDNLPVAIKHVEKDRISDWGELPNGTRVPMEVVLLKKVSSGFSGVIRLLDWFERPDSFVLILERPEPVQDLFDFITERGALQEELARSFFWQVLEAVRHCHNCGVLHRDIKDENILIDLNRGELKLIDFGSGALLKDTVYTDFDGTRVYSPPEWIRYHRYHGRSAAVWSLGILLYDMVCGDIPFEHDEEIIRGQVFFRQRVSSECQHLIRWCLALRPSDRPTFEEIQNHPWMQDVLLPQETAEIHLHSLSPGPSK

[8] = biological target: SRSF protein kinase 1 (Homo sapiens) (UniProt Q96SB4); experiment: Inhibition of SRPK1 (unknown origin) at 1 uM relative to control; summary of the method: as §1
Chain of SRSF protein kinase 1 (Homo sapiens) (Q96SB4 whole entry): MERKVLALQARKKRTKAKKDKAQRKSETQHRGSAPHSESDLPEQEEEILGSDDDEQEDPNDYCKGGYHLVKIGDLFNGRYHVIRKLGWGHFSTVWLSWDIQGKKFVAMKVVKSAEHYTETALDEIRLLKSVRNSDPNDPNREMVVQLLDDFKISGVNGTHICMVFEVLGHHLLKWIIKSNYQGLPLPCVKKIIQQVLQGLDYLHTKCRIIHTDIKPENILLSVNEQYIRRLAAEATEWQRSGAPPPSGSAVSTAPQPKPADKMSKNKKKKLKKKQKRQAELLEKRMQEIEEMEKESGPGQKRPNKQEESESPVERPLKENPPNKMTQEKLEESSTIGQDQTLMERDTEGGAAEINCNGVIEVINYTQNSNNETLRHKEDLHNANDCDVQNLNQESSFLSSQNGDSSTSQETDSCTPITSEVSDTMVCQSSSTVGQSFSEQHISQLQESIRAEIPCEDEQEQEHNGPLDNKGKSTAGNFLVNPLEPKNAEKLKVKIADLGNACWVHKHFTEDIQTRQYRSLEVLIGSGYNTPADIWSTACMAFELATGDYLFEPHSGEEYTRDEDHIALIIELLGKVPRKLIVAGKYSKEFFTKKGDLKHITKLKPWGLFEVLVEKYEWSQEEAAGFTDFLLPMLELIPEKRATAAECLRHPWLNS

[9] = biological target: Serine/threonine-protein kinase PAK 4 (Homo sapiens) (UniProt O96013); experiment: Inhibition of PAK4 (unknown origin) at 1 uM relative to control; summary of the method: as §3
Chain of Serine/threonine-protein kinase PAK 4 (Homo sapiens) (O96013 whole entry, looked up): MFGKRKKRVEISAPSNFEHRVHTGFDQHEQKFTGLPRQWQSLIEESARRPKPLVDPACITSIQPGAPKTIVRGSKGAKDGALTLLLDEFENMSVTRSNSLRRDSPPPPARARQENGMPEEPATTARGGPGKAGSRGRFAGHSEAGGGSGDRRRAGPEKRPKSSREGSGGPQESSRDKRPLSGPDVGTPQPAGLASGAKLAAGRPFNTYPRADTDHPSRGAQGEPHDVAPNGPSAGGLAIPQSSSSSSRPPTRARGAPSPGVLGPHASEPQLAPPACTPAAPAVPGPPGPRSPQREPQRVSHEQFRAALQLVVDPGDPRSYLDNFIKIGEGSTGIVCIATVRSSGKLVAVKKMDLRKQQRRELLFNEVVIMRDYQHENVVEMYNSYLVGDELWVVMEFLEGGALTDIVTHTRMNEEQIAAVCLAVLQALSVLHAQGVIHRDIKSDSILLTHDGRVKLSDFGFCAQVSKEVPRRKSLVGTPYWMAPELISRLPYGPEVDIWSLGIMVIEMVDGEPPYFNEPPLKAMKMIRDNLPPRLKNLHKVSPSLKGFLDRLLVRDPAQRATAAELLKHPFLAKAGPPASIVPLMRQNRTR

[10] = biological target: T1, Serine/threonine-protein kinase Chk1 (Homo sapiens) (UniProt O14757); experiment: Inhibition of CHK1 (unknown origin) at 1 uM relative to control; summary of the method: as §2
T1 sequence (whole entry): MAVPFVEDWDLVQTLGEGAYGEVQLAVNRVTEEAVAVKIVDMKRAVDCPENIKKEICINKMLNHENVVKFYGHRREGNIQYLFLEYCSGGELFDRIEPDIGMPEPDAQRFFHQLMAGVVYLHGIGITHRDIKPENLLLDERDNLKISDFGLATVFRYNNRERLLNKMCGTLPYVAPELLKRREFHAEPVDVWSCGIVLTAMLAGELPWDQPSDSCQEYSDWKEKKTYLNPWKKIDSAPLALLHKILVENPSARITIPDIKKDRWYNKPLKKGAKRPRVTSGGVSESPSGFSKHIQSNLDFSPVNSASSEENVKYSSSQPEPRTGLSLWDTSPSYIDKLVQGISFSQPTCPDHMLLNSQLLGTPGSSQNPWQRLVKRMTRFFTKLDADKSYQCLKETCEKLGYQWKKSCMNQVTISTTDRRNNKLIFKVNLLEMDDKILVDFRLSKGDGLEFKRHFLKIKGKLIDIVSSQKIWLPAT

[11] = biological target: Casein kinase 2 (Homo sapiens) (UniProt P67870+P68400+P19784+Q8NEV1); experiment: Inhibition of CK2 (unknown origin) at 1 uM relative to control; type: protein assay; summary of the method: as §2
[12] = biological target: Serine/threonine-protein kinase 26 (Homo sapiens) (UniProt Q9P289); experiment: Inhibition of MST4 (unknown origin) at 1 uM relative to control; summary of the method: as §3
Chain of Serine/threonine-protein kinase 26 (Homo sapiens) (Q9P289 2-416 limits assumed): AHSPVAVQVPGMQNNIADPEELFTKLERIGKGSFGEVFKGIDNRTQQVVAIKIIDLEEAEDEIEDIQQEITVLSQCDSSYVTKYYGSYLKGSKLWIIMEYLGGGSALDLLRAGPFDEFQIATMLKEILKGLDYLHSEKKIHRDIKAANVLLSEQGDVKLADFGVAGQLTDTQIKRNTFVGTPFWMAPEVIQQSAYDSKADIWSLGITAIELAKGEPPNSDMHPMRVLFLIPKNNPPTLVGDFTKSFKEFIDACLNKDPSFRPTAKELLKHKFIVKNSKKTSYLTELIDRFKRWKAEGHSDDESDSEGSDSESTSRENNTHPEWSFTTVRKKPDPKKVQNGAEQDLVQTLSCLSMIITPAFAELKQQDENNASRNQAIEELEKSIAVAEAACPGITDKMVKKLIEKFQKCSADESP

[13] = biological target: Dual specificity mitogen-activated protein kinase kinase 1 (Homo sapiens) (UniProt Q02750); experiment: Inhibition of MKK1 (unknown origin) at 1 uM relative to control; summary of the method: as §3
Chain of Dual specificity mitogen-activated protein kinase kinase 1 (Homo sapiens) (Q02750 whole entry): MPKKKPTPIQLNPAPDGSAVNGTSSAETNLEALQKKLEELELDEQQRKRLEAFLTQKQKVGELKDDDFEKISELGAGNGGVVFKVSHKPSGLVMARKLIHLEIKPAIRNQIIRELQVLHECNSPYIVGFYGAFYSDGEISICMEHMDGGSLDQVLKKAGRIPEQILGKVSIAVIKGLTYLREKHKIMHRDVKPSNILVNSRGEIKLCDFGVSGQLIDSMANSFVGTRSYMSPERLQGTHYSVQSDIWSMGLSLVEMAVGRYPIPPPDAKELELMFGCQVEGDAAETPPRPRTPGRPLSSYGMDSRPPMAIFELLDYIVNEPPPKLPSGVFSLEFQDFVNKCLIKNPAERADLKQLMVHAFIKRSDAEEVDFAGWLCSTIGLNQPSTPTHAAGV

[14] = biological target: T2, Inhibitor of nuclear factor kappa-B kinase subunit beta (Homo sapiens) (UniProt O14920); experiment: Inhibition of IKKb (unknown origin) at 1 uM relative to control; summary of the method: as §2
T2 sequence (whole entry): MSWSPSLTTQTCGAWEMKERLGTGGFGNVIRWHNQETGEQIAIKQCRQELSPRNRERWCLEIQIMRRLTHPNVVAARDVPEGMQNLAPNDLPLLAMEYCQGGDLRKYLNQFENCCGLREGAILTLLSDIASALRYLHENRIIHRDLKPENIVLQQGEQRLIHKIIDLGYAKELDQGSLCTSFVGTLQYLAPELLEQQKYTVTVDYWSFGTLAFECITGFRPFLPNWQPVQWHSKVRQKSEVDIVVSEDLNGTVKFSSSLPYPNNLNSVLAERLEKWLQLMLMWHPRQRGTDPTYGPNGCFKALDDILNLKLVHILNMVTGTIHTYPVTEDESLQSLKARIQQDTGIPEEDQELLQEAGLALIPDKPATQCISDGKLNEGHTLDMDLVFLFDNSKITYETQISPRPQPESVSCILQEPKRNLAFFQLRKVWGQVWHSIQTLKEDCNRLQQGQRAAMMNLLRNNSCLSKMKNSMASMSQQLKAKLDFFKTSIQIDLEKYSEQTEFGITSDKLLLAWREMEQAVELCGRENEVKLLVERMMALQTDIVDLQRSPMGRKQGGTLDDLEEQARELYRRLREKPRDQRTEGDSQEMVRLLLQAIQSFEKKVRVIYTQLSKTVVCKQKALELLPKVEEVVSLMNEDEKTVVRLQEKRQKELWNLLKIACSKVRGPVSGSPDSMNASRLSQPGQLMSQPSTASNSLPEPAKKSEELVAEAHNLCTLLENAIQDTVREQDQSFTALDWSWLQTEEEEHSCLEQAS

[15] = biological target: Fibroblast growth factor receptor 1 (Homo sapiens) (UniProt P11362); experiment: Inhibition of FGFR1 (unknown origin) at 1 uM relative to control; summary of the method: as §2
Chain of Fibroblast growth factor receptor 1 (Homo sapiens) (P11362 22-822 limits assumed): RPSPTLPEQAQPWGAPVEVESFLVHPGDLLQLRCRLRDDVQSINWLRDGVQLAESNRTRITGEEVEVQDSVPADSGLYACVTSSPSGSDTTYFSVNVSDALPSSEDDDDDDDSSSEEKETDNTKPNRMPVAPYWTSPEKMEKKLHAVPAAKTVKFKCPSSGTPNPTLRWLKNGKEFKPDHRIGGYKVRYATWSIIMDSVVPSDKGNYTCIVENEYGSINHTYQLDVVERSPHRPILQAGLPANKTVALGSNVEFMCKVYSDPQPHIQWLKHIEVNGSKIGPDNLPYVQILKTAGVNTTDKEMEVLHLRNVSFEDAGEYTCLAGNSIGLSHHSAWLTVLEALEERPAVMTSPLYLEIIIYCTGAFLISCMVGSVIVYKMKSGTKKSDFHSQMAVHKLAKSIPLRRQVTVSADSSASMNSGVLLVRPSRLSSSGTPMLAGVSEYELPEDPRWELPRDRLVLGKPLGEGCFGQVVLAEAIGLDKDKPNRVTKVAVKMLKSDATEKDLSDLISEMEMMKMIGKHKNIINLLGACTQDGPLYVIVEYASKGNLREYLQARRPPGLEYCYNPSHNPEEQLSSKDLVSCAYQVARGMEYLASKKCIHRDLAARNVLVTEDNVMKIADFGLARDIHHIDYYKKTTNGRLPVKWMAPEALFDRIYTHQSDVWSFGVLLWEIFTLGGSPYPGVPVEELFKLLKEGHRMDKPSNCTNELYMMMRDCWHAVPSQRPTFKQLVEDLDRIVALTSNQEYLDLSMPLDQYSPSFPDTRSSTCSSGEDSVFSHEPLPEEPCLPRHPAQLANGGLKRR

SMILES	inhibition [1] [%]	inhibition (Homo sapiens [2]) [%]	inhibition [3] [%]	inhibition [4] [%]	inhibition (Homo sapiens [5]) [%]	inhibition [6] [%]	inhibition [7] [%]	inhibition [8] [%]	inhibition [9] [%]	inhibition [10] [%]	inhibition [11] [%]	inhibition [12] [%]	inhibition [13] [%]	inhibition [14] [%]	inhibition [15] [%]
c1cc(-c2n[nH]c3ccnc(OC4CCOCC4)c23)cc(N2CCOCC2)n1	0	2	36	0	26	0	34	0	0	0	3	3	7	0	4
CC(C)n1cc(-c2n[nH]c3ccnc(OC4CCOCC4)c23)cn1	0	59	90	0	11	27	77	0	46	5	20	47	57	3	56
